Published values of several laboratories.
Lines come from different studies, so protocols differ.

OCc1nc2ccc(NCc3ccc(C(F)(F)F)cc3)cc2[nH]1 has an MRT(0-inf) of 1.9 h (male BALB/c mouse, plasma; oral, 10 mg/kg).
With CCOC(=O)C1=C(CN2CCC[C@@H]2C(=O)Nc2ccc(B(O)O)cc2)NC(c2nccs2)=N[C@H]1c1ccc(F)cc1Br the MRT(0-inf) was 0.57 h (CD-1 mouse, plasma; intravenous, 2 mg/kg).
For CCCCCCOc1ccc2c(=O)c3c([nH]c2c1)CCCC3, the half-life was 0.25 h (metabolic stability; human, liver microsomes; 1 µM, pH 7.4).
CCN(CC)CCNC(=O)c1c(C)[nH]c(/C=C2\C(=O)Nc3ccc(F)cc32)c1C has a half-life of 0.458 h (metabolic stability; human, liver microsomes; 1 µM, pH 7.4).
The half-life of O=c1c2c([nH]c3cc(OCc4ccc(OC(F)(F)F)cc4)ccc13)CCCC2 is reported as 0.627 h (metabolic stability; human, liver microsomes; 1 µM, pH 7.4).
The MRT(0-inf) of Cc1nc2ccc(OCc3ccc(C(F)(F)F)cc3)cc2[nH]1 is reported as 1.54 h (male BALB/c mouse, plasma; intravenous, 1 mg/kg).
For COC1=CC(c2ccc[nH]2)=N/C1=C\c1[nH]c(Cc2ccc(OC(F)(F)F)cc2)cc1Cc1ccc(OC(F)(F)F)cc1, the MRT(0-t) was 23.1 h (male CD-1 mouse, plasma; oral, 40 mg/kg, single dose).
For NCc1cc2c(cc1F)C(=O)N(C1CCC(=O)NC1=O)C2 (stereo not shown), the AUC(0-inf) was 5.5 ng·h/mL (male cynomolgus monkey, plasma; oral, 0.3 mg/kg).
COC1=CC(c2ccc[nH]2)=N/C1=C\c1cc(Cc2ccc(OC(F)(F)F)cc2)c(C)[nH]1.Cl gave an MRT(0-t) of 34.8 h (male CD-1 mouse, liver; oral, 40 mg/kg, single dose).
CC[C@H](C)[C@H](NC(=O)[C@@H]1CCCN1C(=O)CNC(=O)[C@H](Cc1ccccc1)NC(=O)[C@H](CC(N)=O)NC(=O)[C@H](CC(N)=O)NC(=O)[C@H](CO)NC(=O)[C@H](CO)NC(=O)[C@H](Cc1c[nH]cn1)NC(=O)[C@H](CCCNC(=N)N)NC(=O)[C@H](CC(C)C)NC(=O)[C@H](Cc1ccccc1)NC(=O)[C@H](CCC(=O)O)NC(=O)[C@H](C)NC(=O)[C@H](CC(C)C)NC(=O)[C@H](CCCNC(=N)N)NC(=O)[C@H](CCC(N)=O)NC(=O)[C@@H](NC(=O)[C@H](C)NC(=O)[C@@H]1CSSC[C@H](NC(=O)[C@H](CCCCN)NC(=O)CC[C@H](NC(=O)CCCCCCCCCCCCCCCCCCC(=O)O)C(=O)O)C(=O)N[C@@H](CC(N)=O)C(=O)N[C@@H]([C@@H](C)O)C(=O)N[C@@H](C)C(=O)N[C@@H]([C@@H](C)O)C(=O)N1)[C@@H](C)O)C(=O)N[C@@H](CC(C)C)C(=O)N1CCC[C@H]1C(=O)N1CCC[C@H]1C(=O)N[C@H](C(=O)N[C@@H](CC(N)=O)C(=O)N[C@H](C(=O)NCC(=O)N[C@@H](CO)C(=O)N[C@@H](CC(N)=O)C(=O)N[C@H](C(=O)N1CCC[C@H]1C(N)=O)[C@@H](C)O)C(C)C)[C@@H](C)O has an AUC(0-inf) of 39.3 µM·h (cynomolgus monkey, plasma; subcutaneous, 20 nmol/kg, single dose).
